Several values for one entry are separate records, joined by “and”; a condition that tells them apart may be missing. Equal entries are not always repeated. Where two headings read alike, the source gives them in different places.
How the values were obtained:
NTCP = target: T1, NTCP (Homo sapiens, UniProt Q14973); assay: Raloxifene as a substrate for uptake transporters; format: in vitro ADME; conditions: raloxifene 1, 10 μM, 2, 20 min, two‐fold cutoff
T1 sequence (Q14973 1-349): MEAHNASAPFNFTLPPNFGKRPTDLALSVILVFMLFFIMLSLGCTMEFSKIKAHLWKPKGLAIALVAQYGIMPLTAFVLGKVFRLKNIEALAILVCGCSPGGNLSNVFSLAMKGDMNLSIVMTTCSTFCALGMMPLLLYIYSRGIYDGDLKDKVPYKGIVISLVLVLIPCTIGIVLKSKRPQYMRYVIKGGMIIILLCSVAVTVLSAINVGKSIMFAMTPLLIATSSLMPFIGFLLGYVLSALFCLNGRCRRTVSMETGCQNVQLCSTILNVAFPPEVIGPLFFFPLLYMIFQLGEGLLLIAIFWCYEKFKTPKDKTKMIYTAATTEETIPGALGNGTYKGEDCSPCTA
How it was run: (§1)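 Uptake of test compound (1 and 10 μM, 2 and 20 min) measured in transporter-expressing HEK293 or MDCKII cells or inside-out membrane vesicles. Run with positive-control probe substrates and inhibitors, plus empty-vector or untransfected control cells. Fold-accumulation relative to control cells judged against a two-fold cutoff for substrate status.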

[1] = Follow-up exploratory clinical study: raloxifene stool recovery; format: in vivo, human; conditions: for Raloxifene dose recovery0–48h in stool, geometric mean (CV%): stool 0 to 48 h relative to dose
How it was run: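 Stool collected within 48 h pre-dose and all movements 0–24 and 24–48 h post-dose (water vs acute green tea arms), held at −20°C. Blended with water (1:2.5 by weight), stored at −80°C. Methanol/0.1% formic acid extraction with internal standards. 1×, 10× and 100× dilutions dried, reconstituted, quantified by UHPLC–MS/MS (calibration 0.06–400 nM). Recovery 0–48 h expressed as % of administered dose.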

OATP2B1 = target: T2, OATP2B1 (Homo sapiens, UniProt O94956); assay: Raloxifene as a substrate for uptake transporters; format: in vitro ADME; conditions: raloxifene 1, 10 μM, 2, 20 min, two‐fold cutoff
T2 sequence (O94956 1-709): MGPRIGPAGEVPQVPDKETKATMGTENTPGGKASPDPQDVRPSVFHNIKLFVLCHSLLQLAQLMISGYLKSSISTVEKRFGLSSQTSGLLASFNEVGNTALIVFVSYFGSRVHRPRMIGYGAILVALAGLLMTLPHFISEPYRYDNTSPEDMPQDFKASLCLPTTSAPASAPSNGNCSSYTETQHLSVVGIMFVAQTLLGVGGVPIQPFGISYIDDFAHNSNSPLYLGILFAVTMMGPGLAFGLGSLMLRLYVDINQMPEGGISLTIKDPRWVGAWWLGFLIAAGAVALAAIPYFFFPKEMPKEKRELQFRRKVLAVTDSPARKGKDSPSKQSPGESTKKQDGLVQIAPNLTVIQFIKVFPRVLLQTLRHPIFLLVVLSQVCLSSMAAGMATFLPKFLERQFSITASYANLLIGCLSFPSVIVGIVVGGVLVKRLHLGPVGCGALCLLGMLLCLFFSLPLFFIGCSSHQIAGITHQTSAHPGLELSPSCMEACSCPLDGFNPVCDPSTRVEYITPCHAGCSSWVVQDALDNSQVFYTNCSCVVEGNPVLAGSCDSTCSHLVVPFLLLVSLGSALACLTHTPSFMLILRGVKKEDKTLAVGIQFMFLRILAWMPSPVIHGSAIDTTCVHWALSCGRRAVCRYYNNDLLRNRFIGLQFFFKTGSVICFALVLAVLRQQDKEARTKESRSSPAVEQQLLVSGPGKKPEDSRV
How it was run: as §1

[2] = after oral administration; cited from earlier work
[3] = format: in vivo, human
How it was run: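 Open-label fixed-sequence crossover in 16 healthy adults (8 male, 8 female), arms ≥7 days apart, fasted from midnight. Oral 60 mg test compound tablet with 240 mL water at 50°C (baseline) or brewed green tea. Acute: tea (one bag, 240 mL water, 80°C, 3 min, cooled to 50°C) given with dose, then at 4 and 8 h. Chronic: tea three times daily for 4 days, then day 5 as acute.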

OCT1 = target: T3, OCT1 (Homo sapiens, UniProt O15245); assay: Raloxifene as a substrate for uptake transporters; format: in vitro ADME; conditions: raloxifene 1, 10 μM, 2, 20 min, two‐fold cutoff
T3 sequence (O15245 1-554): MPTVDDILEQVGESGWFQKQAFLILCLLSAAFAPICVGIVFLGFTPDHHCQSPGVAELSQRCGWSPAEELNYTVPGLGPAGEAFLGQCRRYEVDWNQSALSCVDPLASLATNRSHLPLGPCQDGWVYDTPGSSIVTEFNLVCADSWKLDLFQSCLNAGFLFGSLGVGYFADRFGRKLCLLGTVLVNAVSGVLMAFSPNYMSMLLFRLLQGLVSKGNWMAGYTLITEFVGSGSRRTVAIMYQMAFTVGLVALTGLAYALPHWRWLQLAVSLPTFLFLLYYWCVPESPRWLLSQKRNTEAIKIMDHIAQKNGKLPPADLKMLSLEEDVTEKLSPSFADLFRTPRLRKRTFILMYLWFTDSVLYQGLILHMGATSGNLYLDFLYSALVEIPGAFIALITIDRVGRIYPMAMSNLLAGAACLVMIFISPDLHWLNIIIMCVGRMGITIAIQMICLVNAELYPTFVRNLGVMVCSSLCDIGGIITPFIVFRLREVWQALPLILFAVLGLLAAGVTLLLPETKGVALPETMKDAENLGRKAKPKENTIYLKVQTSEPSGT
How it was run: as §1

[4] = upon acute and chronic green tea administration

fold‐accumulation (NTCP): 1.14–1.33 | Raloxifene dose recovery0–48h green tea/baseline ratio (90% CI) ([1]; acute green tea vs baseline): 1.05 (0.45–2.43) | Raloxifene dose recovery0–48h in stool, geometric mean (CV%) ([1]; acute green tea): 10.6 (103) % | Raloxifene dose recovery0–48h in stool, geometric mean (CV%) ([1]; baseline): 10.1 (115) % | fold‐accumulation (OATP2B1): 0.82–1.00 | AUC0–48h green tea/baseline ratio (90% CI) ([3]; acute green tea vs baseline): 0.53 (0.43–0.64) | AUC0–96h green tea/baseline ratio (90% CI) ([3]; acute green tea vs baseline): 0.57 (0.46–0.70) | Cmax,1 green tea/baseline ratio (90% CI) ([3]; acute green tea vs baseline): 0.37 (0.28–0.50) | t 1/2 green tea/baseline ratio (90% CI) ([3]; acute green tea vs baseline): 0.95 (0.81–1.12) | AUC0–96h green tea/baseline ratio (90% CI) ([3]; acute green tea vs baseline, listed as raloxifene): 0.57 | geometric mean green tea/baseline raloxifene AUC0–96h ratio ([3]; after both acute and chronic administration): ~ 0.60 | half-life ([3]; both, human, plasma, oral, geometric mean terminal half‐life, unchanged upon acute and chronic green tea administration): ~24 h | Tmax ([3]; both, human, plasma, oral, median t max,1, unchanged upon acute and chronic green tea administration): ~2 h | AUC0–48h green tea/baseline ratio (90% CI) ([3]; chronic green tea vs baseline): 0.56 (0.43–0.72) | AUC0–96h green tea/baseline ratio (90% CI) ([3]; chronic green tea vs baseline): 0.66 (0.54–0.81) | Cmax,1 green tea/baseline ratio (90% CI) ([3]; chronic green tea vs baseline): 0.39 (0.24–0.64) | t 1/2 green tea/baseline ratio (90% CI) ([3]; chronic green tea vs baseline): 0.89 (0.75–1.04) | AUC0–96h green tea/baseline ratio (90% CI) ([3]; chronic green tea vs baseline, listed as raloxifene): 0.66 | magnitude of the decrease in raloxifene AUC with green tea ([3]; main study): ~ 40% | AUC0–48h ratio [3, 4]: 0.53–0.56 | Cmax,1 ratio [3, 4]: 0.37–0.39 | fold‐accumulation (OCT1): 1.13–1.52
Structure (SMILES): O=C(c1ccc(OCCN2CCCCC2)cc1)c1c(-c2ccc(O)cc2)sc2cc(O)ccc12 [Raloxifene, raloxifene, reference compound]
Percentage change in raloxifene stool recovery ([1]; baseline to acute green tea, individual participants): −70% and 440% and −80% and 300% and 10% and −14% | Raloxifene stool recovery ([1]; baseline, individual participants no. 8, 11, 12, 16, 17, 18): 1.7% and 0.27% and 93.8% and 18.0% and 17.4% and 69.8% | oral bioavailability [2]: < 2% | tolerability ([3]; main study, 16 participants, no severe adverse events reported): well tolerated

— paper PMC10582660 (Clinical and Translational Science, 2023)
